Four compounds from ChEMBL document CHEMBL1764988, “Synthesis of 2-(substituted phenyl)-3,5,5-trimethylmorpholine analogues and their effects on monoamine uptake, nicotinic acetylcholine receptor function, and behavioral effects of nicotine” (J Med Chem, 2011) can be followed below.

Bounds are passed on as bounds.

For assay [1], the target named is Nicotinic acetylcholine receptor alpha-1/beta-1 (Homo sapiens, UniProt P02708+P11230). Description: Antagonist activity at human alpha1beta1 nAChR in HEK293 cells assessed as inhibition of carbamylcholine-induced radiolabeled Rb ion efflux. In kind it is functional, cell-based. In short, it runs like this: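 86Rb+ efflux from human nAChR subtypes naturally or heterologously expressed in human cell lines. Cells were stimulated with a subtype-specific EC80–EC90 concentration of the full agonist carbamylcholine, alone or with test ligand (log molar series). Specific efflux was expressed as percent of control. IC50 values are means from three independent experiments; SEM is given as a multiplication/division factor.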

The species named for assay [2] is Mus musculus. The assay is described as follows: Antinociceptive activity in ICR mouse assessed as inhibition of nicotine-induced response by tail flick test. It counts as functional. In short, it runs like this:
(§1)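 Male ICR mice (20–25 g) were used to test blockade of acute nicotine effects (tail-flick, hot-plate, locomotor activity, body temperature). At least four doses of test compound were given, with at least eight mice per dose group. Results were expressed as AD50 (mg/kg) with confidence limits, or as % effect at the highest dose tested.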

The species named for assay [3] is Mus musculus. Description: Antinociceptive activity in ICR mouse assessed as inhibition of nicotine-induced response by hotplate test. It counts as functional. An outline of the steps:
as §1

For assay [4], the species on record is Mus musculus. Description: Effect on behavioral activity in ICR mouse assessed as inhibition of nicotine-induced locomotory response. It counts as functional. An outline of the steps: as §1
The species named for assay [5] is Mus musculus. Description: Effect on body temperature in ICR mouse assessed as inhibition of nicotine-induced hypothermic response. It counts as functional. An outline of the steps:
as §1

The target in assay [6] is Sodium-dependent dopamine transporter (Homo sapiens, UniProt Q01959). Description: Inhibition of human DAT in HEK293 cells assessed as inhibition of [3H]dopamine uptake. It counts as cell-based. An outline of the steps:
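[3H]DA, [3H]NE or [3H]5HT uptake was measured by the corresponding human transporter stably expressed in HEK-293 cells. Values are mean ± standard error of three independent experiments, each run in triplicate.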

Sodium-dependent dopamine transporter, sequence (Q01959 whole entry): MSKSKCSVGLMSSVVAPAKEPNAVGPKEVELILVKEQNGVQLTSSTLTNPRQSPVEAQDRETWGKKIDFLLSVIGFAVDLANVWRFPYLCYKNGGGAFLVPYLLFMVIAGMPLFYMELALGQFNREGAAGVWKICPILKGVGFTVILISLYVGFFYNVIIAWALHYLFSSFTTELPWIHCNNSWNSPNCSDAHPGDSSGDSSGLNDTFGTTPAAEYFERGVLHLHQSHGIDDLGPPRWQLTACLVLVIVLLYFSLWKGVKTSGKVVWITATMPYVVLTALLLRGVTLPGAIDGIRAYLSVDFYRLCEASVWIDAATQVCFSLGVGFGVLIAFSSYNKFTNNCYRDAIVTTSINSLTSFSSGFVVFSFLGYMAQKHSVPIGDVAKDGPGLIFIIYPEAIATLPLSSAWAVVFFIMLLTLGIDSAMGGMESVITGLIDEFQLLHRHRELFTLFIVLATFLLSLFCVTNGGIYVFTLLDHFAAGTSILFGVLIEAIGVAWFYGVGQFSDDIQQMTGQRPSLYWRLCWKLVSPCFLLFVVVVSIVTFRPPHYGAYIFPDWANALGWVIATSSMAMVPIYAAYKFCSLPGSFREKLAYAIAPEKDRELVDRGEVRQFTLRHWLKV
Nicotinic acetylcholine receptor alpha-1/beta-1, sequence (P02708 whole entry): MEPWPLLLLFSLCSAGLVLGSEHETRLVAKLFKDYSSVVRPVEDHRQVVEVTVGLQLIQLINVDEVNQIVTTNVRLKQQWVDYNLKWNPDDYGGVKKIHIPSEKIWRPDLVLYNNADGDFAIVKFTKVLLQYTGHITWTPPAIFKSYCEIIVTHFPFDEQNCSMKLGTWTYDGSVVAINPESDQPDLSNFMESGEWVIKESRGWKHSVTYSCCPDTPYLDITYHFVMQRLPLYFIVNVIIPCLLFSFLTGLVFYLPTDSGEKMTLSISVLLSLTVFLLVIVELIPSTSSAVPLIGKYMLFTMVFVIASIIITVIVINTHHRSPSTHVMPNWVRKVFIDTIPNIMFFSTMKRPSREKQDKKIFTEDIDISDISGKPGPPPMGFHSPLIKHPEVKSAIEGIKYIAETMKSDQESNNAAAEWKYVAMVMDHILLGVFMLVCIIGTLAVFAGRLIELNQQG
Nicotinic acetylcholine receptor alpha-1/beta-1, sequence (P11230 whole entry): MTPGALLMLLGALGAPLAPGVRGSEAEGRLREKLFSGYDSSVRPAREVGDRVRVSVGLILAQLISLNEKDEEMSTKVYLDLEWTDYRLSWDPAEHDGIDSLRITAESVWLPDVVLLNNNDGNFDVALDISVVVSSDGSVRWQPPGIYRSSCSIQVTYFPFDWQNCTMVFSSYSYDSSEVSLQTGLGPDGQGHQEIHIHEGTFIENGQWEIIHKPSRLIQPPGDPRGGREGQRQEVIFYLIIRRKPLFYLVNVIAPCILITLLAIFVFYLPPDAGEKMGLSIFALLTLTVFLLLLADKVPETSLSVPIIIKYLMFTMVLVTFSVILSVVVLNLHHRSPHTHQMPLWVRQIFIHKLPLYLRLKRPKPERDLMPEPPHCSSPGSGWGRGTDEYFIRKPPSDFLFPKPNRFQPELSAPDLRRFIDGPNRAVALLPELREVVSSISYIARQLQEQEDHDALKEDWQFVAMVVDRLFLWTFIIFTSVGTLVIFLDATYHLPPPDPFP

In the case of `C[C@@H]1N(C)C(C)(C)CO[C@@]1(O)c1cccc(Cl)c1`, the IC50 in assay [1] came to 21 µM; in assay [6] it was 0.23 µM. Further, the AD50 in the assay listed under Mus musculus [2] is 0.13 mg/kg; in the assay listed under Mus musculus [3], greater than 20 mg/kg; in the assay listed under Mus musculus [4], 3.8 mg/kg; in the assay filed under Mus musculus [5] it was greater than 20 mg/kg.
For `C[C@H]1NC(C)(C)CO[C@]1(O)c1cccc(Cl)c1`, the AD50 is 1.26 mg/kg in the assay listed under Mus musculus [2], 3.9 mg/kg in the assay filed under Mus musculus [3], greater than 20 mg/kg in the assay filed under Mus musculus [4] and greater than 20 mg/kg in the assay listed under Mus musculus [5].
For `C[C@@H]1NC(C)(C)CO[C@@]1(O)c1cccc(Br)c1`, the IC50 was determined as 7.3 µM in assay [1] and 0.044 µM in assay [6]. In addition, the AD50 in the assay listed under Mus musculus [2] is 0.006 mg/kg; in the assay filed under Mus musculus [3], greater than 20 mg/kg; in the assay listed under Mus musculus [4] it was 2.1 mg/kg; in the assay filed under Mus musculus [5], greater than 20 mg/kg.
For the compound `CCC[C@@H]1NC(C)(C)CO[C@@]1(O)c1cccc(Cl)c1`, the AD50 is 0.017 mg/kg in the assay listed under Mus musculus [2], greater than 20 mg/kg in the assay filed under Mus musculus [3], 0.49 mg/kg in the assay listed under Mus musculus [4] and greater than 20 mg/kg in the assay listed under Mus musculus [5].
